According to ChEMBL document CHEMBL1155837 (Bioorg Med Chem Lett, 2008):

Experiments:
Human alphaherpesvirus 2 [1] = test: Antiviral activity against acyclovir-sensitive HSV2 HG32 in african green monkey Vero cells assessed as inhibition of virus plaque formation; type: functional, organism-based; conditions: Human alphaherpesvirus 2, HG32, Vero
Outline: (§1)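 Vero cells were grown to density in DMEM with 10% fetal bovine serum, L-glutamine, penicillin and streptomycin, then preincubated 30 min with drug and kept in drug throughout. They were infected with 100 pfu per well, adsorbed 45 min and overlaid with 1.2% Avicel in DMEM. After 3 days, plaques were stained with crystal violet and counted.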

Human alphaherpesvirus 2 [2] = test: Antiviral activity against acyclovir-resistant HSV2 ACR in african green monkey Vero cells assessed as inhibition of virus plaque formation; type: functional, organism-based; conditions: Human alphaherpesvirus 2, ACR; outline: as §1
Human alphaherpesvirus 1 [3] = test: Antiviral activity against HSV1 KOS in HEL cells assessed as inhibition of virus induced cytopathicity within 48 hrs; type: functional, organism-based; conditions: Human alphaherpesvirus 1, KOS
Outline: (§2)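 Confluent HEL fibroblast cultures were inoculated with 100 CCID50 of virus per well. After 1 h adsorption, residual virus was removed and cells were incubated with serial dilutions of compound.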

Human alphaherpesvirus 2 [4] = test: Antiviral activity against HSV2 G in HEL cells assessed as inhibition of virus induced cytopathicity within 48 hrs; type: functional, organism-based; conditions: Human alphaherpesvirus 2, strain G; outline: as §2
[5] = Cytotoxicity against HEL cells assessed as alteration of cell morphology; type: cell-based; conditions: human
Outline: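 In HEL cells, the MCC is the minimal compound concentration producing a microscopically visible change in cell morphology.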

Human alphaherpesvirus 3 [6] = test: Antiviral activity against TK+ VZV OKA infected HEL cells assessed as reduction in virus plaque formation after 5 days; type: functional, organism-based; conditions: Human alphaherpesvirus 3, OKA, 120 h
Human alphaherpesvirus 3 [7] = test: Antiviral activity against TK+ VZV YS infected HEL cells assessed as reduction in virus plaque formation after 5 days; type: functional, organism-based; conditions: Human alphaherpesvirus 3, YS, 120 h
Human alphaherpesvirus 3 [8] = test: Antiviral activity against thymidine kinase deficient VZV 07/1 infected HEL cells assessed as reduction in virus plaque formation after 5 days; type: functional, organism-based; conditions: Human alphaherpesvirus 3, 07/1, HEL, 120 h
Human alphaherpesvirus 3 [9] = test: Antiviral activity against thymidine kinase deficient VZV YS/R infected HEL cells assessed as reduction in virus plaque formation after 5 days; type: functional, organism-based; conditions: Human alphaherpesvirus 3, YS/R, 120 h
[10] = Cytotoxicity against HEL cells assessed as inhibition of cell proliferation; type: cell-based; conditions: human
Human alphaherpesvirus 1 [11] = test: Antiviral activity against acyclovir-resistant and thymidine kinase deficient HSV1 KOS in HEL cells assessed as inhibition of virus induced cytopathicity within 48 hrs; type: functional, organism-based; conditions: Human alphaherpesvirus 1, KOS; outline: as §2
Human alphaherpesvirus 2 [12] = test: Antiviral activity against HSV2; type: functional, organism-based

C[C@H](NP(=O)(OCCOCn1cnc2c(=O)[nH]c(N)nc21)Oc1ccccc1)C(=O)OCc1ccccc1 (some centres not stated)
EC50 (Human alphaherpesvirus 2 [1]): 20.3 µM
EC50 (Human alphaherpesvirus 2 [2]): 15.5 µM
EC50 (Human alphaherpesvirus 1 [3]): 900 nM
EC50 (Human alphaherpesvirus 2 [4]): 1.4 µM
MCC [5]: > 50 µM
EC50 (Human alphaherpesvirus 3 [6]): 0.72 µM
EC50 (Human alphaherpesvirus 3 [7]): 1 µM
EC50 (Human alphaherpesvirus 3 [8]): 1.8 µM
EC50 (Human alphaherpesvirus 3 [9]): 0.59 µM
CC50 [10]: > 100 µM

COC(=O)[C@H](C)NP(=O)(OCCOCn1cnc2c(=O)[nH]c(N)nc21)Oc1cccc2ccccc12 (some centres not stated)
EC50 (Human alphaherpesvirus 2 [1]): 40.4 µM
EC50 (Human alphaherpesvirus 2 [2]): 15 µM
EC50 (Human alphaherpesvirus 1 [11]): 80 µM
MCC [5]: > 50 µM
EC50 (Human alphaherpesvirus 3 [6]): 7.6 µM
EC50 (Human alphaherpesvirus 3 [7]): 10.9 µM
EC50 (Human alphaherpesvirus 3 [8]): 22 µM
EC50 (Human alphaherpesvirus 3 [9]): 6.1 µM
CC50 [10]: > 100 µM

COC(=O)[C@H](C)NP(=O)(OCCOCn1cnc2c(=O)[nH]c(N)nc21)Oc1ccccc1 (some centres not stated)
EC50 (Human alphaherpesvirus 2 [12]): ≥ 100 µM
EC50 (Human alphaherpesvirus 2 [1]): 43.1 µM
EC50 (Human alphaherpesvirus 2 [2]): 18.7 µM
EC50 (Human alphaherpesvirus 2 [4]): 15 µM
EC50 (Human alphaherpesvirus 1 [11]): 80 µM
MCC [5]: > 100 µM
EC50 (Human alphaherpesvirus 3 [6]): 19 µM
EC50 (Human alphaherpesvirus 3 [7]): 20 µM
EC50 (Human alphaherpesvirus 3 [8]): 24 µM
EC50 (Human alphaherpesvirus 3 [9]): 16 µM
CC50 [10]: 162 µM

Nc1nc2c(ncn2COCCOP(=O)(N[C@@H](Cc2ccccc2)C(=O)OCc2ccccc2)Oc2ccccc2)c(=O)[nH]1 (some centres not stated)
EC50 (Human alphaherpesvirus 2 [1]): 20.3 µM
EC50 (Human alphaherpesvirus 2 [2]): 33.2 µM
EC50 (Human alphaherpesvirus 2 [4]): 8 µM
EC50 (Human alphaherpesvirus 1 [11]): > 100 µM
MCC [5]: > 50 µM
EC50 (Human alphaherpesvirus 3 [6]): 5.2 µM
EC50 (Human alphaherpesvirus 3 [7]): 6.6 µM
EC50 (Human alphaherpesvirus 3 [8]): 8.4 µM
EC50 (Human alphaherpesvirus 3 [9]): 10 µM
CC50 [10]: 86.9 µM

C[C@H](NP(=O)(OCCOCn1cnc2c(=O)[nH]c(N)nc21)Oc1cccc2ccccc12)C(=O)OCc1ccccc1 (some centres not stated)
EC50 (Human alphaherpesvirus 2 [1]): 9.8 µM
EC50 (Human alphaherpesvirus 2 [2]): 14.5 µM
EC50 (Human alphaherpesvirus 1 [11]): 11 µM
MCC [5]: > 50 µM
EC50 (Human alphaherpesvirus 3 [6]): 7.2 µM
EC50 (Human alphaherpesvirus 3 [7]): 3.3 µM
EC50 (Human alphaherpesvirus 3 [8]): 6.9 µM
CC50 [10]: 20 µM

Nc1nc2c(ncn2COCCO)c(=O)[nH]1 [ACYCLOVIR]
EC50 (Human alphaherpesvirus 2 [1]): 6 µM
EC50 (Human alphaherpesvirus 2 [2]): > 100 µM
MCC [5]: > 250 µM
CC50 [10]: 1350 µM
